Screens: PubChem, several laboratories
The list is not random: actives were taken first. Their share in the collection is about 2.7%.
Wee1 degr inh = human Wee1 degradation inhibition, primary screen; P30291; HeLa Luc-Wee1K328M stability, luciferase luminescence; 100% = proteasome inhibitor MG132 effect; reporter increase, % at 5 µM; actives 1.2% (n = 220,000); AID 1321;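 active means activation above the mean of all tested compounds plus 3 SD, set per screening run, cut at about 8.8% in these data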;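 further: cells exposed to compound for 20 h before luminescence read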
Hck Nef HTS = human Hck-Nef kinase inhibition | AID 463187 | inhibition, % at 20 µM | actives 0.68% (n = 220,000) | Recombinant Hck-YEEI plus Nef, Z-Lyte FRET kinase assay;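 active means Hck-Nef kinase inhibition above about 50%, limit read from the data; inactive means inhibition below that limit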
Target sequence (P08631 whole entry, looked up): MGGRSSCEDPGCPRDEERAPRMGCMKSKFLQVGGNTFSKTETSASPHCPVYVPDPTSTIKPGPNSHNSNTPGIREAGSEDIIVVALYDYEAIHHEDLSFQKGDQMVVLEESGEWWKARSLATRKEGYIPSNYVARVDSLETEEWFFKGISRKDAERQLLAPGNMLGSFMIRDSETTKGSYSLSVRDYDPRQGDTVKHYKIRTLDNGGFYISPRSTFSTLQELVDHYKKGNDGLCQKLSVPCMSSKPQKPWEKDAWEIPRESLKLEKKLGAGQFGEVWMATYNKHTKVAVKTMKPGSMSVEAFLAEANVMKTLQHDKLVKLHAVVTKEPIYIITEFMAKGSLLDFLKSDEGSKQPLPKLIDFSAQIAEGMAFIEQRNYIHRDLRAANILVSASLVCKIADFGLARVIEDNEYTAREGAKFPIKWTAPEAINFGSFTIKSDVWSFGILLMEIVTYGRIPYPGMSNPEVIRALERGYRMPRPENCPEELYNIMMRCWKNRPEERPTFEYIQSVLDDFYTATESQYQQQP
MDM2 E3 inh = blocks human Mdm2 ubiquitin ligase activity; Q00987; cell-based MDM2 ubiquitination luciferase reporter, 2 h; 0 = plate control, 100 = twice control, blank-subtracted; signal enhancement, % at 5 µM; actives 0.11% (n = 210,000); AID 1230;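 active means signal enhancement of 30% or more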;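 further: luminescence tracks abundance of the self-degrading MDM2-luciferase fusion protein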
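system = mammalian cells stably expressing self-ubiquitinating, self-degrading MDM2 E3–luciferase fusion | quantity = 2000 cells per well seeded | incubation = 4 h cell settling then 2 h compound exposure, 37 °C | signal = SteadyLite luminescence, 15 min reagent step | benchmarks = plate control and blank wells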
Tb hexokinase = T. brucei hexokinase 1 inhibition; AID 1430; recombinant TbHK1, G6PDH-coupled NADH A340; inhibition, % at 10 µM; actives 0.11% (n = 220,000);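 active means inhibition of 50% or more in the single-dose primary screen; inactive means inhibition below 50%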
14-3-3 Bad PPI = disrupts binding of bovine 14-3-3 zeta to phospho-Bad peptide. P63103. inhibition, % at 21.7 µM. actives 0.71% (n = 220,000). TR-FRET 14-3-3zeta/Dy647-pBad peptide displacement, 1 h;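 active means inhibition above about 70%, limit read from the data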
Large screens that a line does not name were inactive; [ ] = another dose, or the depositor's remark.

CCn1c2ccccc2c2cc(N=C3SC(CC(=O)Nc4ccccc4)C(=O)N3C)ccc21 (stereo not given)	Wee1 degr inh 17.0
CCOC(=O)c1ccc2nc(NC(C)=O)sc2c1	Wee1 degr inh 9.4
CCc1ccc(NC(=O)CCc2nc3ccccc3[nH]2)cc1	Wee1 degr inh 9.5
COc1ccc(C2CC(c3ccc(Cl)cc3)=NN2C(=O)c2cccc([N+](=O)[O-])c2)cc1 (stereo not given)	none
CCN(CC(=O)Nc1cc(Cl)ccc1OC)CC(=O)NC1CCS(=O)(=O)C1 (stereo not given)	14-3-3 Bad PPI 73.9 (no result: MDM2 E3 inh)
CCOc1ccc(/C(O)=C2/C(=O)C(=O)N(CCCn3ccnc3)C2c2cccs2)cc1Cl (stereo not given)	Wee1 degr inh 10
CCOc1ccc(C2C(C(=O)Nc3ccc(F)cc3)=C(C)Nc3nc(CCCO)nn32)cc1 (stereo not given)	14-3-3 Bad PPI 77
Cc1nc(=O)c(-c2ccccc2)c(C)n1CCCO	14-3-3 Bad PPI 90.0
CC1=NN(c2ccccc2)C(=O)/C1=C\c1cn(-c2ccccc2)nc1C	none
COc1ccc(-n2c(SCC(=O)N3CCc4ccccc43)nnc2-c2c[nH]c3ccccc23)cc1	14-3-3 Bad PPI 78.1 (no result: MDM2 E3 inh)
N#CC(c1nc2ccccc2nc1N1CCCC1)S(=O)(=O)c1cccs1 (stereo not given)	none
CCOC(=O)N1CCN(C2OC(=O)c3ccccc32)CC1 (stereo not given)	Wee1 degr inh 9.7
COc1ccc(OC)c(CNc2ccc(F)c(Cl)c2)c1	14-3-3 Bad PPI 79.4 (no result: MDM2 E3 inh)
CCCn1c(=N)c(C(=O)NC2CCCC2)cc2c(=O)n3cccc(C)c3nc21	Hck Nef HTS 187
CCc1nc(NCc2ccco2)c2oc3ccccc3c2n1	14-3-3 Bad PPI 81
CCCCCOC(=O)CSc1nc2c(c(=O)[nH]c(=O)n2C)n1CCc1ccccc1	Wee1 degr inh 9.9
Cc1ccc(NC(=O)COc2ccc(/C=N/NC(=O)CSCc3ccccc3)cc2)cc1	none
CCCC(C(=O)NC(C)(C)C)N(CC1CCCO1)C(=O)c1snc(C(N)=O)c1N (stereo not given)	Wee1 degr inh 9.4
Cc1ccc(-n2nnnc2SCC#N)cc1	14-3-3 Bad PPI 71
Cc1nc2cc(NC(=O)c3ccc(N4C(=O)CCC4=O)cc3)ccc2s1	none
CC(=O)Nc1ccc(NC(=O)CCC(=O)NCCO)cc1	none
COC(=O)c1sc(NC(=O)/C=C/c2ccc(C)cc2)nc1C	none
Cc1cc(C(=O)Nc2cccc3ccccc23)n(-c2ccccc2)n1	MDM2 E3 inh 41.6
Nc1ccccc1CNc1nc(NCCO)nc2c1ncn2CCN1CCOCC1	none (no result: Wee1 degr inh)
Cc1c(/C=N/NC(=O)c2cccs2)c2ccccc2n1Cc1ccccc1Cl	none (no result: MDM2 E3 inh)
CC/C(=N\NC(=O)c1ccc(N(C)C)cc1)c1ccccc1	Wee1 degr inh 9.5
COc1ccc(NC(=O)C/C(C)=N/NC(=O)C(=O)NC(C)C)c(OC)c1	Wee1 degr inh 9.7
C/C=C/c1ccc(OCCCCn2cncn2)c(OC)c1	14-3-3 Bad PPI 75.4
O=C(c1ccc(-c2cccc(Cl)c2Cl)o1)N1CCOCC1	none
Cc1ccc2nc(NC(=O)c3ccc(-c4nc5ccccc5s4)s3)sc2c1	14-3-3 Bad PPI 82.7[fluorescence artefact?] (no result: MDM2 E3 inh)
O=S(=O)(NC1=NCCC1)c1cccc(NC(=S)NCCc2ccccc2)c1	none
CCCn1nnnc1NC(=O)c1cccs1	none
COc1ccc2c(c1)nc(NCCCO)n2Cc1ccccc1	none (no result: MDM2 E3 inh)
O=C(CSCc1ccccc1)N1CCN(c2ccc(F)cc2)CC1	none
COc1ccc(-c2cc(C(=O)Nc3ccccc3SC)no2)cc1	none
COc1ccc(NC(=O)C2CC(=O)n3cnnc3S2)cc1 (stereo not given)	none (no result: MDM2 E3 inh)
COCCNC(=O)C1CCN(S(=O)(=O)c2c(C)noc2/C=C/c2cccs2)CC1	none
Cc1cccc(NC(=O)CCCSc2nc3ccccc3[nH]2)c1	Wee1 degr inh 10
CCOC(=O)c1c(-c2ccc(C)o2)csc1NC(=O)CN1CCN(CC)CC1	14-3-3 Bad PPI 71.0
CCCCCCCCCCCCCCCC[n+]1cccc(C(=O)N(CC)CC)c1	14-3-3 Bad PPI 98[fluorescence artefact?]
O=C(Nc1cccc(NC(=O)c2ccc(-c3ccc(Br)cc3)o2)c1)c1ccco1	none
CCCCCCCCCCCCCCCC[n+]1cccc2ccccc21	Hck Nef HTS 107, Tb hexokinase 55, 14-3-3 Bad PPI 97[fluorescence artefact?]
